Here are results for 25 compounds from ChEMBL document CHEMBL1125253, “Allosteric modifiers of hemoglobin. 1. Design, synthesis, testing, and structure-allosteric activity relationship of novel hemoglobin oxygen affinity decreasing agents” (J Med Chem, 1991).

Values joined by “and” are separate entries in the source; they are usually repeats but may differ in a detail not shown here. Identical values can stand only once.

For experiment [1], the target named is T1, Hemoglobin HbA (Homo sapiens) (UniProt P69905+P68871). The experiment can be described thus: Oxygen pressure in mmHg at which the […] hemoglobin solution (in presence of 10 mM compound) was 50% saturated with oxygen. In kind it is protein-complex assay. The gist of the method:
(§1)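 Purified HbA from washed, lysed erythrocytes (DEAE-Sephacel, pH 8.4 Tris elution), exchanged into 50 mM HEPES pH 7.4. Stock Hb 5.4 mM mixed 1:1 with 20 mM compound in HEPES, giving final 2.7 mM Hb and 10 mM compound (about 4:1). Control is Hb mixed with buffer alone. Oxygen dissociation curves recorded on a Hem-O-Scan analyzer. P50 in mmHg at 50% saturation.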

For experiment [2], the target named is T1, Hemoglobin HbA (Homo sapiens). Description: Oxygen pressure in mmHg at which the control hemoglobin solution (no compound) was 50% saturated with oxygen. In kind it is protein-complex assay. The gist of the method:
as §1

The nature of experiment [3]: Dose-response study in whole blood at a concentration of 0.5 mM. In kind it is tissue-based. The gist of the method: (§2)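 Fresh heparinized whole blood mixed 1:1 with test compound in isosmotic 50 mM HEPES pH 7.4 containing 140 mM NaCl and 10 mM glucose. Hb after addition approximately 1.25 mM. Oxygen dissociation curves recorded on a Hem-O-Scan analyzer. P50 with compound divided by P50 of control.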

A short description of experiment [4]: Dose-response study in whole blood at a concentration of 1.0 mM. In kind it is tissue-based. The method in brief: as §2
Experiment [5] in a line: Dose-response study in whole blood at a concentration of 10.0 mM. In kind it is tissue-based. The method in brief: as §2
Experiment [6] is described as follows: Dose-response study in whole blood at a concentration of 2.0 mM. In kind it is tissue-based. The method in brief:
as §2

A short description of experiment [7]: Dose-response study in whole blood at a concentration of 4.0 mM. In kind it is tissue-based. The method in brief: as §2

T1 sequence (P68871 2-147 partner limits assumed): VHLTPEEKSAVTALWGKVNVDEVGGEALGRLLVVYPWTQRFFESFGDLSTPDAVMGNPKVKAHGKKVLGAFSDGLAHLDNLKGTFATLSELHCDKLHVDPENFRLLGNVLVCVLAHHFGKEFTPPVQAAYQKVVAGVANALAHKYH
T1 sequence (P69905 2-142 limits assumed): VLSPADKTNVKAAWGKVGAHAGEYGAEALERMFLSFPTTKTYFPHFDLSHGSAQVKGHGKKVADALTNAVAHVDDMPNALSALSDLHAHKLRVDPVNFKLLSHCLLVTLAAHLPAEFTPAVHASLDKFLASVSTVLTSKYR

In the case of `CC(C)(Oc1ccc(CC(=O)Nc2ccc(C(F)(F)F)cc2)cc1)C(=O)O`, the P50d in experiment [1] is 44 mmHg [middle of 4 runs]. For the same compound, the P50c in experiment [2] was 20 mmHg and 17.5 mmHg (2×) and 18 mmHg.

For `CC(C)(Oc1ccc(CNC(=O)c2ccccc2)cc1)C(=O)O`, the P50d in experiment [1] is 35 mmHg and 35.5 mmHg. For the same compound, the P50c in experiment [2] was 18 mmHg and 19 mmHg.

For `CC(C)(Oc1ccc(CC(=O)Nc2c(Cl)cccc2Cl)cc1)C(=O)O`, the P50d in experiment [1] is 34 mmHg and 35 mmHg. For the same compound, in experiment [2], the P50c was found to be 18 mmHg.

Turning to `CC(C)(Oc1ccc(CNC(=O)c2cc(Cl)cc(Cl)c2)cc1)C(=O)O`, in experiment [1], the P50d was 48.5 mmHg and 47 mmHg and 46 mmHg. This compound gave a P50c in experiment [2] of 19 mmHg.

In the case of `CC(C)(Oc1ccc(NC(=O)Nc2ccc(Cl)c(Cl)c2)cc1)C(=O)O`, in experiment [1], the P50d was 32 mmHg. This compound also had a P50c in experiment [2] of 18 mmHg.

For the compound `CC(C)(Oc1ccc(CNC(=O)c2ccccc2Cl)cc1)C(=O)O`, the P50d in experiment [1] worked out at 28 mmHg. For the same compound, in experiment [2], the P50c was determined as 19 mmHg.

For `CC(C)(Oc1ccc(CC(=O)Nc2ccc(F)cc2)cc1)C(=O)O`, the P50d in experiment [1] was 52 mmHg and 44 mmHg. The P50c in experiment [2] is 20 mmHg and 17.5 mmHg.

For the compound `Cc1ccc(NC(=O)Cc2ccc(OC(C)(C)C(=O)O)cc2)cc1`, in experiment [1], the P50d is 40 mmHg and 41 mmHg. The P50c in experiment [2] is 15 mmHg.

Take `CC(C)(Oc1ccc(CCNC(=O)c2ccc(Cl)cc2)cc1)C(=O)O`: the P50d in experiment [1] was 31 mmHg [middle of 4 runs]. For the same compound, the P50c in experiment [2] is 18 mmHg and 17 mmHg (2×) and 18.5 mmHg.

Take `CC(C)(Oc1ccc(CCNC(=O)c2ccccc2)cc1)C(=O)O`: in experiment [1], the P50d is 32 mmHg. In experiment [2], this compound gave a P50c of 18 mmHg.

With `CC(C)(Oc1ccc(NC(=O)Nc2cc(Cl)c(Cl)c(Cl)c2)cc1)C(=O)O`, the P50d in experiment [1] is 48 mmHg and 35 mmHg and 36 mmHg. Also, the P50c in experiment [2] is 18 mmHg and 14 mmHg (2×).

`CC(C)c1ccc(NC(=O)Cc2ccc(OC(C)(C)C(=O)O)cc2)cc1`: the P50d in experiment [1] was 57 mmHg and 56.5 mmHg and 57.8 mmHg. Besides, in experiment [2], the P50c is 19.5 mmHg and 19 mmHg (2×).

In the case of `CC(C)(Oc1ccc(CC(=O)Nc2ccc(Cl)c(Cl)c2)cc1)C(=O)O`, the P50d in experiment [1] turned out to be 65 mmHg. In experiment [2], the P50c was 18.2 mmHg and 18 mmHg.

Regarding `CC(C)(Oc1ccc(CC(=O)Nc2ccc(Cl)cc2)cc1)C(=O)O`, in experiment [1], the P50d is 52 mmHg [middle of 4 runs]. In addition, the P50c in experiment [2] was 15.5 mmHg and 19 mmHg and 18.5 mmHg (2×).

For the compound `CC(C)(Oc1ccc(CC(=O)Nc2cc(Cl)c(Cl)c(Cl)c2)cc1)C(=O)O`, in experiment [1], the P50d was 37 mmHg and 60 mmHg and 63 mmHg. Also, in experiment [2], the P50c was 12 mmHg and 19 mmHg (2×).

With `CC(C)(Oc1ccc(CC(=O)Nc2cc(Cl)cc(Cl)c2)cc1)C(=O)O`, the P50d in experiment [1] is 47 mmHg [middle of 5 runs]. Further, the P50c in experiment [2] is 10.3 mmHg and 11 mmHg (2×) and 19.2 mmHg (2×). Besides, the P50d/P50c in experiment [3] is 1.09; in experiment [4], 1.52; in experiment [5], 2.93; in experiment [6], 2; in experiment [7], 2.72.

`CC(C)(Oc1ccc(CC(=O)Nc2ccccc2)cc1)C(=O)O`: in experiment [1], the P50d was 63 mmHg and 54 mmHg. The P50c in experiment [2] is 20.5 mmHg and 19 mmHg.

On to `CC(C)(Oc1ccc(CNC(=O)c2cccc(Cl)c2)cc1)C(=O)O`, for which the P50d in experiment [1] was 37 mmHg. Further, in experiment [2], the P50c is 18 mmHg and 19 mmHg.

Turning to `Cc1cc(C)cc(NC(=O)Cc2ccc(OC(C)(C)C(=O)O)cc2)c1`, the P50d in experiment [1] was 75.5 mmHg and 76.5 mmHg and 78 mmHg. Also, the P50c in experiment [2] is 19 mmHg and 19.2 mmHg (2×). Besides, the P50d/P50c was 1.07 in experiment [3]; 1.53 in experiment [4]; 3 in experiment [5]; 1.93 in experiment [6]; 2.61 in experiment [7].

For `CC(C)(Oc1ccc(CNC(=O)c2ccc(Cl)c(Cl)c2)cc1)C(=O)O`, the P50d in experiment [1] was 38.5 mmHg and 40 mmHg. Besides, the P50c in experiment [2] is 19 mmHg and 18 mmHg.

For `CC(C)(Oc1ccc(NC(=O)Cc2ccccc2)cc1)C(=O)O`, in experiment [1], the P50d is 35 mmHg. Moreover, the P50c in experiment [2] stood at 19.5 mmHg.

Turning to `CC(C)(Oc1ccc(CNC(=O)c2cc(Cl)c(Cl)c(Cl)c2)cc1)C(=O)O`, the P50c in experiment [2] was 19 mmHg (2×) and 11.5 mmHg.

Consider `CC(C)(Oc1ccc(NC(=O)Cc2ccc(Cl)cc2)cc1)C(=O)O`, for which the P50d in experiment [1] is 44 mmHg [middle of 5 runs]. In addition, the P50c in experiment [2] was 19 mmHg (4×) and 21 mmHg.

On to `CC(C)(Oc1ccc(CNC(=O)c2ccc(Cl)cc2)cc1)C(=O)O`, for which, in experiment [1], the P50d is 48 mmHg (2×) and 49 mmHg. In addition, in experiment [2], the P50c is 19 mmHg (2×) and 18 mmHg.

Take `CC(C)(Oc1ccc(NC(=O)Nc2cc(Cl)cc(Cl)c2)cc1)C(=O)O`: in experiment [1], the P50d was 44 mmHg and 65 mmHg and 63 mmHg. Besides, in experiment [2], the P50c was 11.8 mmHg and 18 mmHg (2×). In addition, the P50d/P50c in experiment [3] was found to be 0.96; in experiment [4], 1.15; in experiment [5], 2.25; in experiment [6], 1.7; in experiment [7], 1.84.
